Source: publication PMC11166183 (Inorganic chemistry, 2024)
Where two headings read alike, the source gives them in different places.

Key:
[1] = tested on: SK-MEL-28 cells; assay: Dark cytotoxicity and photocytotoxicity in normoxia, resazurin cell viability; format: cell-based, human
Method in brief: (§1)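 Cells adhered 3–5 h at 37°C, then were dosed at 1 nM to 300 μM. After a 13–22 h DLI, light plates received 100 J cm−2 of broadband visible (400–700 nm, 21 mW cm−2), green (523 nm) or red (633 nm, ±2.5 nm, 18 mW cm−2) light. Dark plates stayed incubated. Viability was read by resazurin after 24 h at 37°C. EC50 came from sigmoidal fits; PI = dark EC50/light EC50.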

[2] = tested on: SK-MEL-28 cells; assay: Dark cytotoxicity and photocytotoxicity in hypoxia; format: cell-based, human; settings: hypoxia 1% O2, regardless of light treatment
Method in brief: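 Cells were moved to a 1% O2 chamber for 2–3 h after adhesion, then dosed (1 nM to 300 μM). After an 18 h DLI, dissolved O2 was checked by optical probe. Light plates were sealed with low-permeability film and illuminated outside the chamber (~1.5 h). All plates were then held in normoxia (37°C, 5% CO2) for 20–23 h before resazurin read-out. EC50 came from sigmoidal fits; PI = dark/light ratio. Each run was done in triplicate.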

[3] = tested on: A549 cells; assay: Dark cytotoxicity and photocytotoxicity in normoxia, resazurin cell viability; format: cell-based, human
Method in brief: as §1

[4] = Lipophilicity by shake-flask method; format: physicochemical; settings: chloride salts, 1-octanol / 10 mM phosphate buffer pH 7.4
[5] = any light condition (visible, 523 nm, 633 nm; 100 J cm−2), normoxia
[6] = read-out: dark EC50, no light, normoxia

log Do/w [4] | Substance | photocytotoxic activity [1, 5] | EC50 [1, 6] | photocytotoxic effect [2] | photocytotoxic activity [3, 5] | EC50 [3, 6] | drop in activity with green light versus visible light ([1]; 523 nm vs visible, normoxia) | PI (dark EC50 / green EC50) ([1]; 523 nm, 100 J cm−2, normoxia, representative replicate (repeat 0)) | EC50 ([1]; read-out: green EC50, 523 nm, 100 J cm−2, normoxia, representative replicate (repeat 0)) | enhancement in visible photocytotoxicity relative to Ru-1T ([1]; visible light, normoxia) | EC50 ([3]; read-out: visible EC50, visible light 400–700 nm, 100 J cm−2, normoxia) | PI (dark EC50 / visible EC50) ([3]; visible light 400–700 nm, 100 J cm−2, normoxia)
– | rac-[Ru(4,4′-btfmb)3](Cl)2 [[Ru(4,4′-btfmb)3]^2+, reference compound] | inactive | > 300000 nM | no photocytotoxic effect | inactive | > 300000 nM | – | – | – | – | – | –
positive | rac-[Ru(4,4′-btfmb)2(IP-2T)](Cl)2 [Ru-2T] | – | – | – | – | – | 3 fold | 91 | 1900 nM | 36 fold | 1370 nM | 127
